Six molecules from ChEMBL document CHEMBL3244325, “Diastereoisomeric N-tetrahydrofurfurylnoroxymorphones with opioid agonist--antagonist properties” (J Med Chem, 1977) can be followed below.

The test system of data set [1] is Mus musculus. The experiment in a line: Analgesic activity in sc dosed mouse assessed as inhibition of phenylquinone-induced writhing. In kind it is functional. (In general: In writhing tests, fewer writhes than in controls are read as antinociception.)
Data set [2] concerns Mus musculus. Nature of the data set: Ratio of LD50 in sc dosed mouse to ED50 in sc dosed mouse by writhing test.
Data set [3] relates to Mus musculus. The experiment in a line: Analgesic activity in sc dosed mouse by tail clip method. In kind it is functional.
Data set [4] is filed under the species Mus musculus. Nature of the data set: Inhibition of morphine-induced analgesia in mouse by tail clip method. In kind it is functional. In a few lines:
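Mice dosed subcutaneously; morphine antagonism measured as suppression of morphine analgesia by a tail-clip-based procedure. AD50 in mg/kg estimated by graphical evaluation of log dose-response curves.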

Data set [5] in a line: Toxicity in sc dosed mouse. It counts as organism-based. The following applies: in vivo. In outline: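 Acute toxicity in mice, expressed as LD50 calculated by the Litchfield and Wilcoxon method.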
Data set [6] has as its system Mus musculus. Nature of the data set: Ratio of morphine hydrochloride ED50 to compound ED50 for sc dosed mouse assessed as inhibition of phenylquinone-induced writhing. In kind it is functional.
Data set [7] relates to Mus musculus. Nature of the data set: Analgesic activity in sc dosed mouse by hot plate method. It counts as functional. In general terms: Hot-plate and tail-flick tests time the reaction to a heat stimulus.

Structures are written as SMILES.

As for `Cl.O=C1CC[C@@]2(O)[C@H]3Cc4ccc(O)c5c4[C@@]2(CCN3C[C@H]2CCCO2)[C@H]1O5`, the results for the ED50 in data set [1], in data set [3] and in data set [7] were 0.02 mg/kg, 200 mg/kg and 1.9 mg/kg, respectively. For the same molecule, the “Ratio LD50/ED50” value in data set [2] was determined as 47750. Moreover, the AD50 in data set [4] is 4 mg/kg. This molecule returned an LD50 in data set [5] of 955 mg/kg. The “Ratio ED50” value in data set [6] is 25.

Molecule `Cl.O=C1CC[C@@]2(O)[C@H]3Cc4ccc(O)c5c4[C@@]2(CCN3C[C@@H]2CCCO2)[C@H]1O5` displayed an AD50 in data set [4] of 5 mg/kg. For the same molecule, in data set [5], the median lethal dose (LD50) was 810 mg/kg.

Take `C=CCN1CC[C@]23c4c5ccc(O)c4O[C@H]2[C@@H](O)C=C[C@H]3[C@H]1C5.Cl` [NALORPHINE HYDROCHLORIDE]: the ED50 in data set [1] was determined as 0.5 mg/kg. Also, the AD50 in data set [4] was 1 mg/kg. In data set [5], this molecule gave an LD50 of 560 mg/kg.

`C=CCN1CC[C@]23c4c5ccc(O)c4O[C@H]2C(=O)CC[C@@]3(O)[C@H]1C5.Cl` [NALOXONE HYDROCHLORIDE] yielded an AD50 in data set [4] of 0.03 mg/kg. Besides, the LD50 in data set [5] was found to be 286 mg/kg.

Turning to `CC(C)=CCN1CCC2(C)c3cc(O)ccc3CC1C2C.Cl` (stereo not given) [PENTAZOCINE HYDROCHLORIDE], in data set [1], the ED50 amounted to 1.4 mg/kg. The molecule also registered an AD50 in data set [4] of 8 mg/kg. In data set [5], this molecule came in with an LD50 of 220 mg/kg.

For `CN1CC[C@]23c4c5ccc(O)c4O[C@H]2[C@@H](O)C=C[C@H]3[C@H]1C5.Cl` [MORPHINE HYDROCHLORIDE], the values for the median effective dose (ED50) in data set [1], in data set [3] and in data set [7] were 0.5 mg/kg, 11 mg/kg and 1.2 mg/kg, respectively.

Usually ED50 stands for the dose at which the effect has come halfway, by size or by number of responders. Broadly, the LD50 is the dose expected to kill half of the subjects tested. Low values mean a more toxic substance, high ones a less toxic substance.
